Only some compounds are listed: those with a hit (about 3.5% of all), similar ones and a draw of the others.
RGS4 inh: RGS4 inhibitors, primary screen, cell-based, HEK293 M3R inducible RGS4, calcium flux | Regulator of G-protein signaling 4 (Homo sapiens), P49798 | Fluo-4 calcium flux; stronger effect = higher value; triggered by carbachol at its EC20 | B-score at 10 µM | actives 0.45% (n = 310,000) | AID 463165, 2010;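 active = B-score, a plate-corrected calcium signal, over three deviations above library mean, with baseline fluorescence within five deviations of library mean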;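 also: RGS4 expression induced by doxycycline in cells with stable M3 receptor; B-score is computed from the integrated fluorescence ratio over baseline after carbachol; higher B-score means a larger calcium signal and so more RGS4 inhibition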
Target sequence (P49798 whole entry, looked up): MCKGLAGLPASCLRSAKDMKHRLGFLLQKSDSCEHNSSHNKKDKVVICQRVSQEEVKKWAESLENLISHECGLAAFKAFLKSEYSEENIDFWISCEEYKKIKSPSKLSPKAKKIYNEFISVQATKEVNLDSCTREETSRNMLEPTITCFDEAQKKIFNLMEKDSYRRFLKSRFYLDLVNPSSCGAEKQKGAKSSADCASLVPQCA
RGS4 act: RGS4 potentiators or activators, primary screen, cell-based, HEK293 M3R inducible RGS4, calcium flux; actives 0.92% (n = 310,000); AID 463111, 2010; B-score at 10 µM; carbachol calcium flux Fluo4; stronger effect = lower value;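 active = B-score of the integrated calcium signal more than 4 SD below the library mean, with starting fluorescence not abnormally high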;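 also: negative B-score means reduced calcium response which marks RGS4 activation or potentiation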
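Reagent: ECmax carbachol challenge; Test system: M3R-expressing HEK293 line, RGS4 induced by doxycycline; Schedule: overnight RGS4 induction, 30 min dye load 37 °C, 20 min compound RT; Detection: calcium dye Fluo4 fluorescence; Read-out: Agonist-evoked peak-minus-minimum fluorescence over baseline, integrated ratio, B score.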
MrgX1 ag: agonists of human MrgX1 receptor, primary screen, HEK293 cells, Fluo-4 calcium flux; Mas-related G-protein coupled receptor member X1 (Homo sapiens), Q96LB2; actives 0.44% (n = 310,000); AID 588627, 2011; Fluo-4 calcium fluorescence, agonist mode; stronger effect = higher value; B-score at 10 µM;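 active = calcium response B-score plate-corrected fluorescence ratio at least 3 library SD, with starting fluorescence B-score inside 5 SD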
Target sequence (Q96LB2 whole entry, looked up): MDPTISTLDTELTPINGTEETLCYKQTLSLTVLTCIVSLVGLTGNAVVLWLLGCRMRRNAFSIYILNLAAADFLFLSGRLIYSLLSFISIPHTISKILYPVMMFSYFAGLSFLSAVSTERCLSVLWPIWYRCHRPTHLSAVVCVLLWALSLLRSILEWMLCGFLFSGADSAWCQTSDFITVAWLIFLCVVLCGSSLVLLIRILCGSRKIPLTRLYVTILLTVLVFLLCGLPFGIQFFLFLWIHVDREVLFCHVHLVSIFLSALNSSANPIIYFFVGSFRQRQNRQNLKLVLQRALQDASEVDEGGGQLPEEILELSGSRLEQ
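System – MrgX1-expressing HEK293 cells · Incubation – cells plated overnight, dye loaded 0.5 h 37 °C, 0.5 h room temperature · Technique – kinetic Fluo-4 NW fluorescence of intracellular calcium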
MrgX1 antagonist: antagonists of human MrgX1 receptor, primary screen, HEK293 cells, Fluo-4 calcium flux | Mas-related G-protein coupled receptor member X1 (Homo sapiens), Q96LB2 | AID 588676, 2011 | B-score at 10 µM | actives 1.3% (n = 310,000) | BAM8-22 antagonism; stronger effect = lower value;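 active = calcium-response B-score plate-corrected more than 3 library SD below zero, starting fluorescence within 5 deviations, no agonist response on first addition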;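 also: peak minus trough fluorescence over baseline after final BAM8-22 challenge near maximal dose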
MrgX1 PAM: positive allosteric modulators of MrgX1, primary screen, HEK293 cells, Fluo-4 calcium flux; Mas-related G-protein coupled receptor member X1 (Homo sapiens), Q96LB2; FDSS; stronger effect = higher value; B-score at 10 µM; actives 0.63% (n = 310,000); AID 588675, 2011;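 active = plate-corrected calcium response at least 3 library SD above typical, normal starting fluorescence, not activating the receptor alone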;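 also: compound read alongside a low EC10 to EC30 dose of BAM8-22 agonist; peak minus trough fluorescence over baseline measured at the second addition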
MrgX1 PAM conf: MrgX1 positive allosteric modulators, duplicate retest, confirmation, HEK293 cells, Fluo-4 calcium flux; shares compounds with MrgX1 PAM; Fluo-4 calcium fluorescence, FDSS; activation (ratio percentage), % at 10 µM; actives 13% (n = 1,200); AID 602413, 2012;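 active = ratio at least 3 SD above the weak peptide control, stable starting fluorescence, no direct agonism earlier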;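 also: compound followed by low BAM8-22 agonist challenge near EC20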
HEK293 Ca flux: nonspecific calcium signal in parental HEK293, confirmation, counter-screen for MrgX1 antagonist project, parental HEK293 cells, Fluo-4 calcium flux. shares compounds with MrgX1 antagonist. Fluo-4 calcium fluorescence, FDSS. fluorescence ratio F(max-min)/F0 at 10 µM. actives 2% (n = 4,000). AID 624111, 2012;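 active = duplicate-averaged calcium fluorescence ratio at least three times the standard deviation of buffer wells, a nonspecific response in parental cells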
HEK293 Ca counter: calcium response in parental HEK293 cells, primary screen, counter-screen for MrgX1 allosteric activator project, cell-based, Fluo-4 calcium flux, duplicate; shares compounds with MrgX1 antagonist; fluorescence ratio F(max-min)/F0 at 10 µM; Fluo-4 fluorescence ratio; stronger effect = higher value; actives 0.4% (n = 4,000); AID 624114, 2012;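 active = calcium fluorescence ratio, averaged over duplicates, at least 3 SD of the buffer-well ratio, meaning a nonspecific response in receptor-free cells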;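 also: untransfected parental HEK293 lacking MrgX1 used as counterscreen for MrgX1 allosteric activators; fluorescence change taken during the second addition on a kinetic imager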
HEK293 Ca cntr2: calcium response in parental HEK293 cells, primary screen, counter-screen for MrgX1 agonist project, cell-based, Fluo-4 calcium flux, duplicate, agonist mode; shares compounds with MrgX1 antagonist; Fluo-4 calcium fluorescence (FDSS); stronger effect = higher value; fluorescence ratio F(max-min)/F0 at 10 µM; actives 8.7% (n = 4,000); AID 624115, 2012;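 active = calcium fluorescence ratio at least three times the spread of buffer wells, meaning a non-specific response in parental cells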
Numbers without * were called inactive; i = inactive; . = not tested or not shown.

SMILES	RGS4 inh	RGS4 act	MrgX1 ag	MrgX1 antagonist	MrgX1 PAM	MrgX1 PAM conf	HEK293 Ca flux	HEK293 Ca counter	HEK293 Ca cntr2
OCc1cn(-c2ccccc2)nc1-c1ccc2c(c1)OCCO2	i	i	i	i	39*	21%*	i	i	i
COc1cc2c(cc1OC)CN(C(=O)c1ccccc1C(=O)O)CC2	i	i	i	i	i	.	.	.	.
COc1cc(/C=C2/C(=N)N3C(=NC2=O)SN=C3S(=O)(=O)C(C)C)ccc1OC(=O)c1ccco1	i	i	i	i	38*	37%*	i	i	i
O=S(=O)(Nc1ncnc2scc(-c3ccc(F)cc3)c12)c1cc(F)ccc1F	i	i	i	i	12*	i	i	i	i
CCCCN1CC[C@H]2C=CC[C@@H](C(=O)Nc3ccc(Cl)cc3Cl)[C@H]2C1=O	i	i	i	i	6.9*	i	i	i	i
COc1ccccc1-c1nc2ccccc2nc1-c1ccccc1	i	i	i	i	9*	i	i	51*	i
Cc1ccccc1NS(=O)(=O)c1ccc(OCC(=O)NCc2ccco2)cc1	i	i	i	i	i	.	.	.	.
O=C(Nc1ccccc1)N(Cc1ccc(Cl)cc1)CC(O)C(F)(F)F (stereo not given)	i	i	i	i	6.5*	i	i	i	i
Cc1ccccc1N1C(=O)C2C3CCC(O3)C2C1=O (stereo not given)	i	i	i	i	19*	i	i	i	i
CC(C)c1ccc(OC(=O)c2ccc3c(=O)n4c(nc3c2)CCC4)cc1	i	i	i	i	i	.	.	.	.
CCC(=O)NC(=S)NNC(=O)c1ccc(OC)cc1	i	i	i	i	i	.	.	.	.
COc1ccccc1NC(=O)NNC(=O)c1ccc2c(c1)NC(=O)C(C)(C)O2	i	i	i	i	20*	i	i	i	i
COc1cc(NC(=O)C2CCCC2)c(OC)cc1Cl	i	i	i	i	6.6*	i	i	i	i
COc1ccccc1NC(=O)N(Cc1ccccc1)C1=NCC(C)S1 (stereo not given)	i	i	i	i	i	.	.	.	.
CC1CCCN(S(=O)(=O)c2ccc(C(=O)Nc3nnc(-c4ccccc4Cl)o3)cc2)C1 (stereo not given)	i	i	i	i	8.7*	i	i	i	i
COCCn1nnnc1C(c1ccc(OC)c(OC)c1)N1CCN(c2nc3ccccc3s2)CC1 (stereo not given)	i	i	i	i	i	.	.	.	.
CSc1nnc(-c2ccccc2N=Cc2c(C)[nH]n(-c3ccc4ccccc4c3)c2=O)c(=O)[nH]1	i	i	i	i	12*	i	i	i	i
O=C(Cn1ccc([N+](=O)[O-])n1)NCc1ccccc1	i	i	i	i	i	.	.	.	.
OC(C#CCCN1CCCCC1)(c1ccccc1)c1ccccc1	i	i	i	i	i	.	.	.	.
